Data on 35 molecules can be found in ChEMBL document CHEMBL4342526, “Exploration of the Structural Space in 4(3H)-Quinazolinone Antibacterials” (J Med Chem, 2020).

Values after ≈ are worked out from the molar mass of the structure shown.

This assay relates to Staphylococcus aureus. Kind of assay: Antibacterial activity against Staphylococcus aureus ATCC 29213 measured after 16 to 20 hrs by microdilution method. The class given is functional. Put shortly:
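CLSI broth microdilution: two-fold serial dilutions in triplicate in cation-adjusted Mueller–Hinton broth with 2% NaCl, inoculum 5 × 10^5 CFU/mL, incubated at 37 °C for 16–20 h. MIC is the lowest concentration preventing visible growth.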
On the technique in general: Dilution methods test growth across graded concentrations, often in twofold steps.
In general, MIC refers to the lowest concentration found to suppress growth. `CNCCC(=O)Nc1cccc(-n2c(/C=C/c3ccc(C#N)cc3)nc3ccccc3c2=O)c1` displayed a minimum inhibitory concentration (MIC) of more than 128 µg/mL.
With `N#Cc1ccc(/C=C/c2nc3ccccc3c(=O)n2-c2cccc(C(=O)O)c2F)cc1` the figure was 8 µg/mL (≈ 19.4 µM); with `N#Cc1ccc(/C=C/c2nc3ccccc3c(=O)n2-c2cccc(NC(=O)CN3CCOCC3)c2)cc1`, 32 µg/mL (≈ 65.1 µM); with `N#Cc1ccc(CCc2nc3ccccc3c(=O)n2-c2cccc(C(=O)O)c2)cc1`, 8 µg/mL (≈ 20.2 µM).
With `N#Cc1ccc(/C=C/c2nc3ccccc3c(=O)n2-c2ccc3[nH]c(=O)[nH]c3c2)cc1` the figure was more than 128 µg/mL; with `N#Cc1ccc(/C=C/c2nc3ccccc3c(=O)n2CCC(=O)O)cc1`, more than 128 µg/mL; with `N#Cc1ccc(/C=C/c2nc3ccccc3c(=O)n2-c2cc(C(=O)O)ccc2C(F)(F)F)cc1`, more than 128 µg/mL.
`O=C(O)c1cccc(-n2c(/C=C/c3ccc[nH]c3=O)nc3ccccc3c2=O)c1` returned a minimum inhibitory concentration (MIC) of more than 128 µg/mL.
The figure for `O=C(O)c1cccc(-n2c(/C=C/c3ccsc3)nc3ccccc3c2=O)c1` is 32 µg/mL (≈ 85.5 µM).
The figure for `O=c1c2ccccc2nc(NCc2ccc(F)cc2)n1-c1cccc([N+](=O)[O-])c1` is more than 128 µg/mL.
In turn, `Nc1cccc(-n2c(N3CCCCC3)nc3ccccc3c2=O)c1` yielded an MIC of more than 128 µg/mL.
With `N#Cc1ccc(/C=C/c2nc3ccccc3c(=O)n2-c2cc(O)cc(C(=O)O)c2)cc1` the figure was more than 128 µg/mL; with `N#Cc1ccc(/C=C/c2nc3ccccc3c(=O)n2-c2cccnc2)cc1`, more than 128 µg/mL.
With `Nc1cccc(-n2c(NCc3ccc(F)cc3)nc3ccccc3c2=O)c1` the figure was 64 µg/mL (≈ 178 µM).
The figure for `N#Cc1ccc(/C=C/c2nc3ccccc3c(=O)n2-c2ccc(F)c(C(=O)O)c2F)cc1` is 64 µg/mL (≈ 149 µM); for `O=C(O)c1cccc(-n2c(/C=C/C3CC3)nc3ccccc3c2=O)c1` it is more than 128 µg/mL; for `N#Cc1ccc(/C=C/c2nc3ccccc3c(=O)n2-c2ccc(N)cc2)cc1` it is more than 128 µg/mL.
The molecule `O=C(O)c1cccc(-n2c(/C=C/c3cccnc3)nc3ccccc3c2=O)c1` displayed a minimal inhibitory concentration (MIC) of more than 128 µg/mL.
The figure for `N#Cc1ccc(/C=C/c2nc3ccccc3c(=O)n2-c2cccc(C(=O)O)c2O)cc1` is more than 128 µg/mL; for `COc1ccc(C(=O)O)cc1-n1c(/C=C/c2ccc(C#N)cc2)nc2ccccc2c1=O` it is more than 128 µg/mL; for `N#Cc1ccc(/C=C/c2nc3ccccc3c(=O)n2-c2ccc3nc[nH]c3c2)cc1` it is more than 128 µg/mL.
The figure for `CC(=O)NC[C@H]1CN(c2ccc(N3CCOCC3)c(F)c2)C(=O)O1` [LINEZOLID] is 1 µg/mL (≈ 2.96 µM); for `N#Cc1ccc(CNc2nc3ccccc3c(=O)n2-c2cccc(N)c2)cc1` it is 8 µg/mL (≈ 21.8 µM); for `N#Cc1ccc(/C=C/c2nc3ccccc3c(=O)n2-c2cccc(N)c2)cc1` it is 0.5 µg/mL (≈ 1.37 µM).
The figure for `O=C(O)c1cccc(-n2c(/C=C/c3cccs3)nc3ccccc3c2=O)c1` is 8 µg/mL (≈ 21.4 µM); for `O=C(O)c1cccc(-n2c(/C=C/c3cncs3)nc3ccccc3c2=O)c1` it is more than 128 µg/mL.
Take `O=c1c2ccccc2nc(N2CCCCC2)n1-c1cccc([N+](=O)[O-])c1`: the minimal inhibitory concentration (MIC) was more than 128 µg/mL.
The figure for `O=C(O)c1cccc(-n2c(/C=C/c3cc[nH]c(=O)c3)nc3ccccc3c2=O)c1` is more than 128 µg/mL.
With `O=C(O)c1cccc(-n2c(/C=C/c3ccnc(F)c3)nc3ccccc3c2=O)c1` the figure was more than 128 µg/mL.
`O=C(O)c1cccc(-n2c(/C=C/c3ccc(=O)[nH]c3)nc3ccccc3c2=O)c1` returned an MIC of more than 128 µg/mL.
With `N#Cc1ccc(/C=C/c2nc3ccccc3c(=O)n2-c2ccc([N+](=O)[O-])cc2)cc1` the figure was more than 128 µg/mL; with `N#Cc1ccc(/C=C/c2nc3ccccc3c(=O)n2-c2cc(F)cc(C(=O)O)c2)cc1`, more than 128 µg/mL; with `N#Cc1ccc(/C=C/c2nc3ccccc3c(=O)n2-c2cccc(C(=O)O)n2)cc1`, more than 128 µg/mL.
The figure for `N#Cc1ccc(/C=C/c2nc3ccccc3c(=O)n2-c2cccc(NC(=O)NCCc3cnc[nH]3)c2)cc1` is 16 µg/mL (≈ 31.9 µM); for `N#Cc1ccc(/C=C/c2nc3ccccc3c(=O)n2-c2cccc(NC(=O)NCc3cnc[nH]3)c2)cc1` it is more than 128 µg/mL.
